Screens as filed in PubChem BioAssay.
INS promoter act – TRM-6 insulin promoter activation; activation, % at 2 µM; actives 0.81% (n = 130,000); TRM-6 cells, insulin promoter eGFP reporter, imaging; plate-scaled: unstimulated 0, stimulated control 100;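 active = activation at 2 µM above a set limit, confirmed on inspection of the cell images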;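 note: share of cells whose green reporter signal exceeds an intensity cutoff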
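System – human fetal islet-derived TRM-6 cells with tamoxifen-inducible insulin promoter–eGFP reporter · Amount – 1,000 cells per well · Schedule – overnight tamoxifen, then two-day compound incubation at 37 °C · Detection – high-content imaging of fixed cells with Hoechst nuclear stain · Read-out – percent cells above green-intensity threshold, converted to percent activation versus plate controls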
Each line names hits and unclear results; the compound was inactive in the other large screens. This is one part of a sample in which hits are shown more often than they occur.

O=C(c1ccco1)N1CCN(S(=O)(=O)Cc2ccc(Cl)cc2)CC1	INS promoter act 420.0
O=C(/C=C/c1ccc(N2CCC(c3ccccc3)=N2)cc1)c1ccccc1	INS promoter act 456
Cc1ccc(C(=O)Nc2cccc(C(=O)NCc3ccco3)c2)cc1	none
O=c1c(C(c2ccccc2)c2c(O)sc3ccccc3c2=O)c(O)sc2ccccc12	none
O=[N+]([O-])/C=C/c1cn(Cc2ccc(Cl)cc2)c2ccccc12	none
Cc1ccc2cc(CN(CCO)Cc3nnnn3Cc3ccc(F)cc3)c(=O)[nH]c2c1	INS promoter act 140
CCOC(=O)c1cnc(SCc2ccc(C(C)(C)C)cc2)nc1N	INS promoter act 514
CCCCC(=O)Nc1ncc2c(n1)CC(C)(C)CC2=O	none
CCOC(=O)c1ccc(CNCc2ccc(Br)cc2)cc1	none
COc1ccccc1N(CC(=O)Nc1cc(C)on1)S(=O)(=O)c1ccc(Cl)cc1	none
CCOC(=O)C1CCN(C(=O)COc2ccc(Cl)cc2)CC1	none
CC(=O)OC(C(=O)Nc1ccccc1C)C(OC(C)=O)C(OC(C)=O)C(OC(C)=O)C(=O)Nc1ccccc1C (centres undefined)	none
O=C(Cc1ccccc1)N1CCN(C(=O)c2ccco2)CC1	INS promoter act 528.6
CC(C)CCNC(=O)Cc1ccc(Nc2nc(=S)[nH]c3ccccc23)cc1	none
COc1ccc(C(=O)NC(=S)Nc2ccc(Cc3ccncc3)cc2)cc1	none
O=C(CN1C(=O)S/C(=C/c2cccnc2)C1=O)N1CCOCC1	none
Cc1ccc(-c2n[nH]c(=S)n2/N=C/c2c(C)nn(-c3ccccc3)c2C)cc1	none
CCOC(=O)c1c(C)nc2cc(C)cc(C)n12	none
CCOc1ccccc1N(CC(=O)Nc1ccc(S(=O)(=O)N2CCOCC2)cc1)S(=O)(=O)c1ccc(Cl)cc1	none
O=C(c1cccs1)N1CCN(Cc2ccccn2)CC1	none
COc1ccccc1N1CCN(C(CNS(=O)(=O)c2ccc(C)cc2)c2cccnc2)CC1 (centres undefined)	INS promoter act 76
Cc1ccc(C(=O)OCC(=O)N(C)C2CCS(=O)(=O)C2)cc1[N+](=O)[O-] (centres undefined)	none
COc1cc(CN(C(=S)NCC(=O)NC2CCCC2)C2CCCC2)cc(OC)c1OC	none
CCN1CCc2c(OCC(=O)Nc3cccc(C)c3)cccc2C1=O	none
O=[N+]([O-])c1ccc(N/N=C/c2sc(N3CCOCC3)nc2-c2ccccc2)c(S(=O)(=O)Nc2ccc(Cl)cc2)c1	INS promoter act 488
S=C1NCCc2ccccc2C1c1ccccc1Cl (centres undefined)	INS promoter act 469
O=C(COC(=O)CNS(=O)(=O)c1cccc(Br)c1)NC(=O)Nc1ccc2c(c1)OCCO2	INS promoter act 400.0
O=C(CSCc1ccc(Cl)cc1)Nc1ccc(S(=O)(=O)N2CCOCC2)cc1	none
CC(=NC1CC1)C1=C(O)c2ccccc2C1=O	none
O=C(CSc1nc2ccccc2o1)Nc1ccc(N2CCOCC2)cc1	none
CC1CN(C(=S)NC(=O)C2CCCCC2)CC(C)O1 (centres undefined)	none
O=[N+]([O-])c1cccc(-c2nc(NCc3ccccc3)c3ccccc3n2)c1	INS promoter act 322
CCOc1ccc(CNC(=O)CCc2cn(Cc3ccccc3)c3ccccc23)cc1	none
CCc1ccc(NC(=O)c2noc3c2CCC3)cc1	none
O=C(c1ccc(Cl)c(S(=O)(=O)N2CCOCC2)c1)N1CCN(Cc2ccccc2)CC1	none
CCCOc1ccc(CN(CCC#N)C(=S)NC(=O)c2ccccc2)cc1	none
O=C(COC(=O)CCNS(=O)(=O)c1ccc2c(c1)OCCO2)NC1CCCc2ccccc21 (centres undefined)	none
CCCSc1nnc(CSc2ncccn2)n1C	none
COc1ccc(Cl)cc1N(C(C)C(=O)NC1CCCC1)S(C)(=O)=O (centres undefined)	none
COc1ccc(/C=C/c2ccncc2)cc1	none
CCNC(=O)CN(C1CCCCC1)S(C)(=O)=O	none
CN(C)C(=O)NC(Nc1ccc(Cl)cc1Cl)C(Cl)(Cl)Cl (centres undefined)	none
COC(=O)c1ccc(NC(=O)COc2ccc(S(=O)(=O)NC(C)C)cc2)cc1	none
Cc1ccc(OCn2c(=O)sc3ccccc32)cc1	INS promoter act 437
Cc1cc(C(=O)NNC(=S)NCc2ccco2)nn1C	none
O=C1NC(=O)C(CC(=O)N(Cc2ccco2)C2(C(=O)NC3CCCC3)CCCCC2)N1 (centres undefined)	none
O=C(Nc1ccncc1)c1cc(F)cc(F)c1	none
O=c1[nH]c2cc3c(cc2cc1CN(CCCO)Cc1nnnn1Cc1ccc(F)cc1)OCO3	none
O=S(=O)(c1ccccc1)N1CCN(c2nc3ccccc3s2)CC1	none
Cc1ccc(-c2nc(N/N=C/c3cccc([N+](=O)[O-])c3)c3ccccc3n2)cc1	none
CCN1CCN(C(=O)Nc2ccccc2OC)CC1	none
CC12CN3CC(C)(CN(C1)C3c1ccc3c(c1)OCO3)C2=O (centres undefined)	INS promoter act 438
CCNCc1ccccc1OCc1ccccc1	none
Cc1csc(NC(=O)c2cccc(S(=O)(=O)N3CCCCC3)c2)n1	none
S=C(NC1CCCCC1)N1CCN(C/C=C/c2ccccc2)CC1	none
CCn1c(SCC(=O)NC2CCCc3ccccc32)nnc1-c1ccncc1 (centres undefined)	none
C=CCOC(=O)C1=C(C)Nc2nnnn2C1c1ccc(OC)cc1OC (centres undefined)	none
COc1ccc(N(C(=O)CCl)C(C)(C(=O)Nc2c(C)cccc2C)c2ccccn2)cc1 (centres undefined)	none
Cc1cc(-c2ccccc2)n2nc(C)c(C#N)c2n1	none
O=C(NCc1ccco1)C1CN(S(=O)(=O)c2ccccc2)CCN1S(=O)(=O)c1ccccc1 (centres undefined)	none
CCOC(=O)N1CCN(C(=O)CSc2ccc(-c3ccc(OC)cc3)nn2)CC1	none
O=c1cnnc(N/N=C/C2CC=CCC2)[nH]1 (centres undefined)	none
Cc1cccc(C(=O)NC2CCN(S(=O)(=O)c3ccccc3)CC2)c1	none
C=CCSc1nnc(NC(=O)CSc2ccccn2)s1	INS promoter act 425
O=C(/C=C/c1ccc(OC2CSC2)cc1)c1ccc(Cl)cc1	none
CC(=O)c1cccc(NC(=O)N2CCCC2C(=O)Nc2ccc3c(c2)OCCO3)c1 (centres undefined)	INS promoter act 492.9
O=C(c1csc2c1CCCC2)N1CCN(c2cccc(C(F)(F)F)c2)CC1	none
CCC(C)(C)NC(=O)C(c1ccccc1)N(Cc1cccs1)C(=O)Cn1nnc2ccccc21 (centres undefined)	none
CC1(C)C(=O)NCCN1C(=O)CCC(=O)O	none
Cc1nn(-c2ccccc2)c(C)c1/C=N/NC(=O)CSc1nnc(SCc2cccc3ccccc23)s1	none
COC(=O)CCC(=O)Nc1cc(S(=O)(=O)Nc2ccc(Cl)cc2)ccc1N1CCOCC1	none
Cc1cc2nc3c(c(C(F)(F)F)n2n1)CCCC3	none
COc1ccc2oc(C(=O)OCc3c(C)noc3C)c(C)c2c1	none
CCN(CC)C(=O)C(C(=O)c1cccc([N+](=O)[O-])c1)n1cc(Cl)ccc1=O (centres undefined)	none
CNc1c([N+](=O)[O-])cnn1-c1cccc(Cl)n1	none
c1ccc(-c2nnc(-c3ccccc3)o2)cc1	none
Cc1c(N=C/C=C2/N(C)c3ccccc3C2(C)C)c(=O)n(-c2ccccc2)n1C	none
COc1ccccc1-c1noc(-c2ccccc2C(=O)Nc2ccccc2)n1	none
O=C1C2C3C=CC(C2C(=O)N1C1CCCCC1)C1C2C(=O)N(C4CCCCC4)C(=O)C2C31 (centres undefined)	none
Cc1ccc(S(=O)(=O)NC2=NCN(C3CCCCC3)CN2)cc1	INS promoter act 125.0
CCCCn1ccnc1C(=O)c1cc(S(=O)(=O)N2CCOCC2)ccc1C	INS promoter act 89
Cc1nn(-c2ccccc2)c(Oc2ccccc2)c1C=O	none
CC(C)CNC(=O)CSc1nc2nn(-c3ccccc3)c(=O)c-2c2n1CCCCC2	INS promoter act 466.7
